Experimental data published in ChEMBL document CHEMBL2046351, “Discovery of cyclic sulfone hydroxyethylamines as potent and selective β-site APP-cleaving enzyme 1 (BACE1) inhibitors: structure-based design and in vivo reduction of amyloid β-peptides” (J Med Chem, 2012).

These compounds were tested against Beta-secretase 1 (Homo sapiens, UniProt P56817). Details: not given.
Chain of Beta-secretase 1 (P56817 whole entry): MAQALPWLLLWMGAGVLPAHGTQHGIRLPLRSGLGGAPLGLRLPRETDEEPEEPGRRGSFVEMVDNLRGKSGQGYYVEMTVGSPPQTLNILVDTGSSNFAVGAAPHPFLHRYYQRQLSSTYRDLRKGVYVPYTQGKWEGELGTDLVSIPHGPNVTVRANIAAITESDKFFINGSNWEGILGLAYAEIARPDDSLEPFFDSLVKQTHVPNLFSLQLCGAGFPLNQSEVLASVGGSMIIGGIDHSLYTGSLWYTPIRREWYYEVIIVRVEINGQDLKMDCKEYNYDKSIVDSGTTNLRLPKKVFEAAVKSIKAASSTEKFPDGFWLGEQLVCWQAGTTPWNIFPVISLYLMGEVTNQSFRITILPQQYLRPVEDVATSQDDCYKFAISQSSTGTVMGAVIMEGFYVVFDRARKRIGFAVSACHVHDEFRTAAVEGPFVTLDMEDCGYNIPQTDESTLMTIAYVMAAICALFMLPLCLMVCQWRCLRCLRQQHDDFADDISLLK

Row | SMILES | IC50
1 | CC(C)(C)c1cccc(CN[C@H]2CS(=O)(=O)C[C@@H](Cc3cc(F)c(N)c(OCCC(F)(F)F)c3)[C@@H]2O)c1 | 75 nM
2 | CC(C)(C)c1cccc(CN[C@H]2CS(=O)(=O)C[C@@H](Cc3ccc(N)nc3)[C@@H]2O)c1 (racemic) | 1620 nM
3 | CCCOc1cccc(C[C@@H]2CS(=O)(=O)C[C@H](NCc3cccc(C(C)(C)C)c3)[C@H]2O)c1 (relative stereo) | 670 nM
4 | CC(C)Oc1cc(C[C@@H]2CS(=O)(=O)C[C@H](NCc3cccc(C(C)(C)C)c3)[C@H]2O)cc(F)c1N | 43 nM
5 | CC(C)(C)c1cccc(CN[C@H]2CS(=O)(=O)C[C@@H](Cc3ccc4[nH]ncc4c3)[C@@H]2O)c1 (racemic) | 1450 nM
6 | CCCc1n[nH]c2ccc(C[C@@H]3CS(=O)(=O)C[C@H](NCc4cccc(C(C)(C)C)c4)[C@H]3O)cc12 (racemic) | 220 nM
7 | CC(C)(C)c1cccc(CN[C@H]2CS(=O)(=O)C[C@@H](Cc3cc(F)c(N)c(OC4CCC4)c3)[C@@H]2O)c1 | 11 nM
8 | CCc1c[nH]c2ccc(C[C@@H]3CS(=O)(=O)C[C@H](NCc4cccc(C(C)(C)C)c4)[C@H]3O)cc12 (racemic) | 200 nM
9 | CC(C)(C)c1cccc(CN[C@H]2CS(=O)(=O)C[C@@H](Cc3ccc(N)c(OCC(F)(F)F)c3)[C@@H]2O)c1 | 36 nM
10 | CC(C)(C)c1cccc(CN[C@H]2CS(=O)(=O)C[C@@H](Cc3cc(F)c(N)c(-c4ccoc4)c3)[C@@H]2O)c1 | 150 nM
11 | CC(C)(C)c1cccc(CN[C@H]2CS(=O)(=O)C[C@@H](Cc3cc(F)c(N)c(CCC(F)(F)F)c3)[C@@H]2O)c1 | 130 nM
12 | CC(C)(C)O[C@H]1C[C@@H]1CN[C@H]1CS(=O)(=O)C[C@@H](Cc2cc(F)c(N)c(OC(C(F)(F)F)C(F)(F)F)c2)[C@@H]1O (mixture of isomers) | > 10000 nM
13 | Nc1c(F)cc(C[C@@H]2CS(=O)(=O)C[C@H](N)[C@H]2O)cc1OC(C(F)(F)F)C(F)(F)F | > 10000 nM
14 | CC(C)(C)c1cccc(CN[C@H]2CS(=O)(=O)C[C@@H](Cc3cc(F)c(N)c(OCCF)c3)[C@@H]2O)c1 | 43 nM
15 | CC(C)(C)c1cccc(CN[C@H]2CS(=O)(=O)C[C@@H](Cc3cc(F)c(N)c(C4CC4)c3)[C@@H]2O)c1 | 94 nM
16 | CC(C)(C)c1cccc(CN[C@H]2CS(=O)(=O)C[C@@H](Cc3cc(O)c(N)c(F)c3)[C@@H]2O)c1 | 120 nM
17 | C[C@@H](Oc1cc(C[C@@H]2CS(=O)(=O)C[C@H](NCc3cccc(C(C)(C)C)c3)[C@H]2O)cc(F)c1N)C(F)(F)F | 3 nM
18 | CCCc1cc(C[C@@H]2CS(=O)(=O)C[C@H](NCc3cccc(C(C)(C)C)c3)[C@H]2O)cc(F)c1N | 130 nM

These compounds were tested on MDR1 (human) (assay: Efflux ratio of permeability from basolateral to apical over apical to basolateral side of MDCK cells expressing human MDR1 at 5 uM after 2 hrs by LC/MS analysis). Details: dog.
Format: ADME, cell-based, Canis lupus familiaris
How it was run: (§1)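 MDCK cells retrovirally transduced with human MDR1, seeded on transwells ≥3 days; bidirectional transport at 5 μM, 2 h, 37 °C, LC/MS quantitation. Papp = (dQ/dt)/(A·C0), A 0.11 cm2; ER = Papp B>A / Papp A>B. Means of at least three experiments.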

Row | SMILES | efflux ratio at 2 h, 5 µM
19 | CC(C)(C)c1cccc(CN[C@H]2CS(=O)(=O)C[C@@H](Cc3cc(F)c(N)c(OCCC(F)(F)F)c3)[C@@H]2O)c1 | 4
20 | CC(C)(C)c1cccc(CN[C@H]2CS(=O)(=O)C[C@@H](Cc3ccc(N)nc3)[C@@H]2O)c1 (racemic) | 16
21 | CCCOc1cccc(C[C@@H]2CS(=O)(=O)C[C@H](NCc3cccc(C(C)(C)C)c3)[C@H]2O)c1 (relative stereo) | 1
22 | CC(C)Oc1cc(C[C@@H]2CS(=O)(=O)C[C@H](NCc3cccc(C(C)(C)C)c3)[C@H]2O)cc(F)c1N | 3
23 | CC(C)(C)c1cccc(CN[C@H]2CS(=O)(=O)C[C@@H](Cc3ccc4[nH]ncc4c3)[C@@H]2O)c1 (racemic) | 11
24 | CCCc1n[nH]c2ccc(C[C@@H]3CS(=O)(=O)C[C@H](NCc4cccc(C(C)(C)C)c4)[C@H]3O)cc12 (racemic) | 49
25 | CC(C)(C)c1cccc(CN[C@H]2CS(=O)(=O)C[C@@H](Cc3cc(F)c(N)c(OC4CCC4)c3)[C@@H]2O)c1 | 3
26 | CC(C)(C)c1cccc(CN[C@H]2CS(=O)(=O)C[C@@H](Cc3ccc(N)c(OCC(F)(F)F)c3)[C@@H]2O)c1 | 3
27 | CC(C)(C)c1cccc(CN[C@H]2CS(=O)(=O)C[C@@H](Cc3cc(F)c(N)c(-c4ccoc4)c3)[C@@H]2O)c1 | 2
28 | CC(C)(C)c1cccc(CN[C@H]2CS(=O)(=O)C[C@@H](Cc3cc(F)c(N)c(CCC(F)(F)F)c3)[C@@H]2O)c1 | 3
29 | CC(C)(C)O[C@H]1C[C@@H]1CN[C@H]1CS(=O)(=O)C[C@@H](Cc2cc(F)c(N)c(OC(C(F)(F)F)C(F)(F)F)c2)[C@@H]1O (mixture of isomers) | 4
30 | Nc1c(F)cc(C[C@@H]2CS(=O)(=O)C[C@H](N)[C@H]2O)cc1OC(C(F)(F)F)C(F)(F)F | 17
31 | CC(C)(C)c1cccc(CN[C@H]2CS(=O)(=O)C[C@@H](Cc3cc(F)c(N)c(OCCF)c3)[C@@H]2O)c1 | 16
32 | CC(C)(C)c1cccc(CN[C@H]2CS(=O)(=O)C[C@@H](Cc3cc(F)c(N)c(C4CC4)c3)[C@@H]2O)c1 | 3
33 | CC(C)(C)c1cccc(CN[C@H]2CS(=O)(=O)C[C@@H](Cc3cc(O)c(N)c(F)c3)[C@@H]2O)c1 | 27
34 | C[C@@H](Oc1cc(C[C@@H]2CS(=O)(=O)C[C@H](NCc3cccc(C(C)(C)C)c3)[C@H]2O)cc(F)c1N)C(F)(F)F | 5
35 | CCCc1cc(C[C@@H]2CS(=O)(=O)C[C@H](NCc3cccc(C(C)(C)C)c3)[C@H]2O)cc(F)c1N | 2

Each compound was assayed against Cathepsin D (Homo sapiens, UniProt P07339) (assay: Inhibition of human recombinant CatD using Mca-GKPILFFRLK(DNP)-dR-NH2 as substrate after 1 hr by fluorescence analysis). Details: not given.
Chain of Cathepsin D (P07339 65-162 limits assumed): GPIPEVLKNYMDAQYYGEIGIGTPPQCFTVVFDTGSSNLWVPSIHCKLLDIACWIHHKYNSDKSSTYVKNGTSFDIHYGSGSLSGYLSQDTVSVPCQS
Chain of Cathepsin D (P07339 169-412 limits assumed): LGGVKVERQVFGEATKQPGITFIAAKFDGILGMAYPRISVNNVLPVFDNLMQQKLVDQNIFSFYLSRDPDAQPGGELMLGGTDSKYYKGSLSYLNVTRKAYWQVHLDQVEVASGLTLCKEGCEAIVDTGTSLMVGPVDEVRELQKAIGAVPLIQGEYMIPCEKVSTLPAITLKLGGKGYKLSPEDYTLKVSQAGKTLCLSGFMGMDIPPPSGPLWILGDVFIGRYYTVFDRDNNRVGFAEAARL

Row | SMILES | IC50
36 | CC(C)(C)c1cccc(CN[C@H]2CS(=O)(=O)C[C@@H](Cc3cc(F)c(N)c(OCCC(F)(F)F)c3)[C@@H]2O)c1 | 2400 nM
37 | CC(C)(C)c1cccc(CN[C@H]2CS(=O)(=O)C[C@@H](Cc3ccc(N)nc3)[C@@H]2O)c1 (racemic) | > 10000 nM
38 | CCCOc1cccc(C[C@@H]2CS(=O)(=O)C[C@H](NCc3cccc(C(C)(C)C)c3)[C@H]2O)c1 (relative stereo) | 290 nM
39 | CC(C)Oc1cc(C[C@@H]2CS(=O)(=O)C[C@H](NCc3cccc(C(C)(C)C)c3)[C@H]2O)cc(F)c1N | 2220 nM
40 | CC(C)(C)c1cccc(CN[C@H]2CS(=O)(=O)C[C@@H](Cc3ccc4[nH]ncc4c3)[C@@H]2O)c1 (racemic) | 3750 nM
41 | CCCc1n[nH]c2ccc(C[C@@H]3CS(=O)(=O)C[C@H](NCc4cccc(C(C)(C)C)c4)[C@H]3O)cc12 (racemic) | 1630 nM
42 | CC(C)(C)c1cccc(CN[C@H]2CS(=O)(=O)C[C@@H](Cc3cc(F)c(N)c(OC4CCC4)c3)[C@@H]2O)c1 | 390 nM
43 | CCc1c[nH]c2ccc(C[C@@H]3CS(=O)(=O)C[C@H](NCc4cccc(C(C)(C)C)c4)[C@H]3O)cc12 (racemic) | 2480 nM
44 | CC(C)(C)c1cccc(CN[C@H]2CS(=O)(=O)C[C@@H](Cc3ccc(N)c(OCC(F)(F)F)c3)[C@@H]2O)c1 | 4370 nM
45 | CC(C)(C)c1cccc(CN[C@H]2CS(=O)(=O)C[C@@H](Cc3cc(F)c(N)c(-c4ccoc4)c3)[C@@H]2O)c1 | 510 nM
46 | CC(C)(C)c1cccc(CN[C@H]2CS(=O)(=O)C[C@@H](Cc3cc(F)c(N)c(CCC(F)(F)F)c3)[C@@H]2O)c1 | 980 nM
47 | CC(C)(C)O[C@H]1C[C@@H]1CN[C@H]1CS(=O)(=O)C[C@@H](Cc2cc(F)c(N)c(OC(C(F)(F)F)C(F)(F)F)c2)[C@@H]1O (mixture of isomers) | 3710 nM
48 | Nc1c(F)cc(C[C@@H]2CS(=O)(=O)C[C@H](N)[C@H]2O)cc1OC(C(F)(F)F)C(F)(F)F | > 10000 nM
49 | CC(C)(C)c1cccc(CN[C@H]2CS(=O)(=O)C[C@@H](Cc3cc(F)c(N)c(OCCF)c3)[C@@H]2O)c1 | 2000 nM
50 | CC(C)(C)c1cccc(CN[C@H]2CS(=O)(=O)C[C@@H](Cc3cc(F)c(N)c(C4CC4)c3)[C@@H]2O)c1 | 1740 nM
51 | CC(C)(C)c1cccc(CN[C@H]2CS(=O)(=O)C[C@@H](Cc3cc(O)c(N)c(F)c3)[C@@H]2O)c1 | 540 nM
52 | C[C@@H](Oc1cc(C[C@@H]2CS(=O)(=O)C[C@H](NCc3cccc(C(C)(C)C)c3)[C@H]2O)cc(F)c1N)C(F)(F)F | 480 nM
53 | CCCc1cc(C[C@@H]2CS(=O)(=O)C[C@H](NCc3cccc(C(C)(C)C)c3)[C@H]2O)cc(F)c1N | 1390 nM

These compounds were tested on MDR1 (human) (assay: Apparent permeability across MDCK cells expressing human MDR1 at 5 uM after 2 hrs by LC-MS analysis). Details: dog.
Format: ADME, cell-based, Canis lupus familiaris
How it was run: as §1

Row | SMILES | Papp at 2 h, 5 µM
54 | CC(C)(C)c1cccc(CN[C@H]2CS(=O)(=O)C[C@@H](Cc3cc(F)c(N)c(OCCC(F)(F)F)c3)[C@@H]2O)c1 | 12 ×10⁻⁶ cm/s
55 | CC(C)(C)c1cccc(CN[C@H]2CS(=O)(=O)C[C@@H](Cc3ccc(N)nc3)[C@@H]2O)c1 (racemic) | 17.4 ×10⁻⁶ cm/s
56 | CCCOc1cccc(C[C@@H]2CS(=O)(=O)C[C@H](NCc3cccc(C(C)(C)C)c3)[C@H]2O)c1 (relative stereo) | 2 ×10⁻⁶ cm/s
57 | CC(C)Oc1cc(C[C@@H]2CS(=O)(=O)C[C@H](NCc3cccc(C(C)(C)C)c3)[C@H]2O)cc(F)c1N | 14 ×10⁻⁶ cm/s
58 | CC(C)(C)c1cccc(CN[C@H]2CS(=O)(=O)C[C@@H](Cc3ccc4[nH]ncc4c3)[C@@H]2O)c1 (racemic) | 23 ×10⁻⁶ cm/s
59 | CCCc1n[nH]c2ccc(C[C@@H]3CS(=O)(=O)C[C@H](NCc4cccc(C(C)(C)C)c4)[C@H]3O)cc12 (racemic) | 30 ×10⁻⁶ cm/s
60 | CC(C)(C)c1cccc(CN[C@H]2CS(=O)(=O)C[C@@H](Cc3cc(F)c(N)c(OC4CCC4)c3)[C@@H]2O)c1 | 6 ×10⁻⁶ cm/s
61 | CC(C)(C)c1cccc(CN[C@H]2CS(=O)(=O)C[C@@H](Cc3ccc(N)c(OCC(F)(F)F)c3)[C@@H]2O)c1 | 23 ×10⁻⁶ cm/s
62 | CC(C)(C)c1cccc(CN[C@H]2CS(=O)(=O)C[C@@H](Cc3cc(F)c(N)c(-c4ccoc4)c3)[C@@H]2O)c1 | 3 ×10⁻⁶ cm/s
63 | CC(C)(C)c1cccc(CN[C@H]2CS(=O)(=O)C[C@@H](Cc3cc(F)c(N)c(CCC(F)(F)F)c3)[C@@H]2O)c1 | 11 ×10⁻⁶ cm/s
64 | Nc1c(F)cc(C[C@@H]2CS(=O)(=O)C[C@H](N)[C@H]2O)cc1OC(C(F)(F)F)C(F)(F)F | 13 ×10⁻⁶ cm/s
65 | CC(C)(C)c1cccc(CN[C@H]2CS(=O)(=O)C[C@@H](Cc3cc(F)c(N)c(OCCF)c3)[C@@H]2O)c1 | 26 ×10⁻⁶ cm/s
66 | CC(C)(C)c1cccc(CN[C@H]2CS(=O)(=O)C[C@@H](Cc3cc(F)c(N)c(C4CC4)c3)[C@@H]2O)c1 | 16 ×10⁻⁶ cm/s
67 | CC(C)(C)c1cccc(CN[C@H]2CS(=O)(=O)C[C@@H](Cc3cc(O)c(N)c(F)c3)[C@@H]2O)c1 | 14 ×10⁻⁶ cm/s
68 | C[C@@H](Oc1cc(C[C@@H]2CS(=O)(=O)C[C@H](NCc3cccc(C(C)(C)C)c3)[C@H]2O)cc(F)c1N)C(F)(F)F | 10 ×10⁻⁶ cm/s
69 | CCCc1cc(C[C@@H]2CS(=O)(=O)C[C@H](NCc3cccc(C(C)(C)C)c3)[C@H]2O)cc(F)c1N | 7 ×10⁻⁶ cm/s
